Data from ChEMBL document CHEMBL1141355, “Triterpene, antioxidant, and antimicrobial compounds from Melissa officinalis” (J Nat Prod, 2007).
Values after ≈ are worked out from the molar mass of the structure shown.

Experiments:
Assay type in all cases: functional
[1] = Antioxidant activity assessed as DPPH reducing activity
In short: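 DPPH radical (0.025 g/L in MeOH, prepared daily) mixed with sample in MeOH, maximum concentration 200 µg/mL; vehicle control. Absorbance read at 515 nm after 10 min. Remaining DPPH calculated from a calibration curve. α-Tocopherol served as positive control. Run in triplicate; EC50 obtained by the Litchfield and Wilcoxon method.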

Staphylococcus aureus = assay: Antibacterial activity against Staphylococcus aureus ATCC 6538 after 24 hrs by broth microdilution assay
In short: (§1)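 Broth microdilution in Triptone, in duplicate, per NCCLS. Samples dissolved in DMSO, then diluted in Triptone; final concentrations 2 to 0.0078 mg/mL for the pure compound and 16 to 0.031 mg/mL for extracts. Inoculum 10^5 CFU/mL. Incubation 24 h at 37 °C, read visually from below. MIC taken as the lowest concentration inhibiting growth. Controls: growth without sample, and DMSO blank.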

[2] = tested on: Staphylococcus epidermidis; assay: Antibacterial activity against Staphylococcus epidermidis ATCC 12228 after 24 hrs by broth microdilution assay; in short: as §1
Pseudomonas aeruginosa = assay: Antibacterial activity against Pseudomonas aeruginosa ATCC 9027 after 24 hrs by broth microdilution assay; in short: as §1
Escherichia coli = assay: Antibacterial activity against Escherichia coli ATCC 8739 after 24 hrs by broth microdilution assay; in short: as §1
Candida albicans = assay: Antifungal activity against Candida albicans ATCC 10231 after 24 hrs by broth microdilution assay
In short: (§2)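 ATCC strain in 96-well broth microdilution, run in duplicate following NCCLS guidance. Samples were dissolved in DMSO, then diluted in Triptone as serial dilutions: final 16 to 0.031 mg/mL for extracts, 2 to 0.0078 mg/mL for the pure compound. Inoculum suspension was 10^5 CFU/mL. Growth-control and DMSO blank wells were included. Plates were incubated 24 h at 37 °C. MIC is the lowest concentration inhibiting visible growth.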

Aspergillus niger = assay: Antifungal activity against Aspergillus niger ATCC 16404 after 24 hrs by broth microdilution assay; details: ATCC 16404, 24 h; in short: as §1
Bacillus spizizenii = assay: Antibacterial activity against Bacillus subtilis subsp. […] after 24 hrs by broth microdilution assay; in short: as §2

Compound: Cc1c(C)c2c(c(C)c1O)CC[C@@](C)(CCC[C@H](C)CCC[C@H](C)CCCC(C)C)O2 [ALPHA-TOCOPHEROL]
- EC50 [1]: 10.1 µg/mL (≈ 23.4 µM)

Compound: O=C(/C=C/c1ccc(O)c(O)c1)O[C@H](Cc1ccc(O)c(O)c1)C(=O)O [ROSMARINIC ACID]
- EC50 [1]: 3.1 µg/mL (≈ 8.6 µM)
- MIC (Staphylococcus aureus; ATCC 6538, 24 h): 120 µg/mL (≈ 333 µM)
- MBC (Staphylococcus aureus; ATCC 6538, 48 h, in the assay text read “48 hrs” for “24 hrs”): 120 µg/mL (≈ 333 µM)
- MIC ([2]; ATCC 12228, 24 h): 120 µg/mL (≈ 333 µM)
- MBC ([2]; ATCC 12228, 48 h, in the assay text read “48 hrs” for “24 hrs”): 120 µg/mL (≈ 333 µM)
- MIC (Pseudomonas aeruginosa; ATCC 9027, 24 h): > 2000 µg/mL
- MIC (Escherichia coli; ATCC 8739, 24 h): > 2000 µg/mL
- MIC (Candida albicans; ATCC 10231, 24 h): > 2000 µg/mL
- MIC (Aspergillus niger): > 2000 µg/mL
- MBC (Bacillus spizizenii; ATCC 6633, 24 h, in the assay text read “ATCC 6633” for “ATCC 9027”): 120 µg/mL (≈ 333 µM)

Compound: GENTAMICIN
- MIC (Staphylococcus aureus): 1 µg/mL
- MIC [2]: 1 µg/mL
- MIC (Pseudomonas aeruginosa): 4 µg/mL
- MIC (Escherichia coli): 4 µg/mL
- MIC (Bacillus spizizenii): 1 µg/mL

Compound: NYSTATIN
- MIC (Candida albicans): 1 µg/mL
